According to ChEMBL document CHEMBL4118252, “Identification of novel thiazolo[5,4-d]pyrimidine derivatives as human A1 and A2A adenosine receptor antagonists/inverse agonists” (Bioorg Med Chem, 2018):

How the values were obtained:
Adenosine receptor A2a [1] = biological target: T1, Adenosine receptor A2a (Homo sapiens, UniProt P29274); test: Displacement of [3H]-ZM 241,385 from human A2A adenosine receptor expressed in CHO cell membranes after 60 mins by scintillation counting method
Method in brief: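 hA2A CHO membranes (50 µg protein/100 µl), 1 nM [3H]-ZM 241385, graded test concentrations, 60 min at 4°C in 50 mM Tris-HCl pH 7.4 with 10 mM MgCl2. Nonspecific: 1 µM ZM 241385.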

Adenosine receptor A2a [2] = biological target: T1, Adenosine receptor A2a; test: Displacement of [3H]-ZM 241,385 from human A2A adenosine receptor expressed in CHO cell membranes at 10 uM after 60 mins by scintillation counting method relative to control
Method in brief: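 Using 1 nM [3H]-ZM 241385 on hA2A CHO membranes, 60 min, 4°C, 50 mM Tris-HCl pH 7.4, 10 mM MgCl2; 1 µM ZM 241385 for nonspecific binding; filtered and counted. Percent inhibition measured at 10 µM compound.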

Adenosine receptor A1 [3] = biological target: T2, Adenosine receptor A1 (Homo sapiens, UniProt P30542); test: Displacement of [3H]-DPCPX from human A1 adenosine receptor expressed in CHO cell membranes after 90 mins by scintillation counting method
T2 sequence (P30542 whole entry): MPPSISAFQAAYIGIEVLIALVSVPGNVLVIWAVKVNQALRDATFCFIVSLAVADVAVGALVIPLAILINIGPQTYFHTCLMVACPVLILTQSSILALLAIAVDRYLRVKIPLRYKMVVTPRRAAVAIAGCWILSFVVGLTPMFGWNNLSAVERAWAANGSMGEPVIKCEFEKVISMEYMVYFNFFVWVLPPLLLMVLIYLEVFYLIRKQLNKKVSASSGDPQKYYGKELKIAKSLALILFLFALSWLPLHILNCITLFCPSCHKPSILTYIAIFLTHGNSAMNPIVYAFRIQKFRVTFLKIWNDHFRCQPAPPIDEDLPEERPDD
Method in brief: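 Membranes from CHO cells expressing hA1 (50 µg protein/100 µl) incubated with 1 nM [3H]-DPCPX and varying test concentrations, 25°C, 90 min, 50 mM Tris-HCl pH 7.4. Nonspecific binding with 1 µM DPCPX. Filtration over glass fiber filters, scintillation counting.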

Adenosine receptor A2b = biological target: T3, Adenosine receptor A2b (Homo sapiens, UniProt P29275); test: Antagonist activity at human A2B adenosine receptor assessed as inhibition of NECA-stimulated cAMP level after 30 mins by Alphascreen assay; assay type: functional
T3 sequence (P29275 whole entry): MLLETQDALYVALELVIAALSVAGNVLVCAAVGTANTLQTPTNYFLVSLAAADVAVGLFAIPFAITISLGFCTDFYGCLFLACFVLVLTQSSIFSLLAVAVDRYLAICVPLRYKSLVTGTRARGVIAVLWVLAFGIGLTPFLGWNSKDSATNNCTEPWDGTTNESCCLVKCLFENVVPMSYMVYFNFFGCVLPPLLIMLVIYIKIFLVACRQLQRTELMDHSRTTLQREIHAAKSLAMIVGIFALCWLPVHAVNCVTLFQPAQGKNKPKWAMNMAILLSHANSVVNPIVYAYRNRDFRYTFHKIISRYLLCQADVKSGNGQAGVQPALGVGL
Method in brief: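 Cells with compounds and anti-cAMP acceptor beads 30 min, then streptavidin donor beads plus biotinylated cAMP 1 h; AlphaScreen read. IC50 by sigmoid nonlinear regression.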

Adenosine receptor A3 = biological target: T4, Adenosine receptor A3 (Homo sapiens, UniProt P0DMS8); test: Displacement of [125I]-ABMECA from human A3 adenosine receptor expressed in CHO cell membranes after 120 mins by scintillation counting method
T4 sequence (P0DMS8 whole entry): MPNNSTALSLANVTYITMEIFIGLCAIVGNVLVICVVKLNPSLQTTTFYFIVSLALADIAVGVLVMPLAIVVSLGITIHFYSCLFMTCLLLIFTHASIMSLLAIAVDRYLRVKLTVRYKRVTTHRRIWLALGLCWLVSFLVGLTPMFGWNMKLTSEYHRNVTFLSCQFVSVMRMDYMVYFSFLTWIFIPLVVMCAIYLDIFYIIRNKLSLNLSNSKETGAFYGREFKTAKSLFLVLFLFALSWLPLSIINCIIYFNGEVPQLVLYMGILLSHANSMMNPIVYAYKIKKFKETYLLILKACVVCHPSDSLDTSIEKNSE

Adenosine receptor A2a [4] = biological target: T1, Adenosine receptor A2a; test: Inverse agonist activity at human A2A adenosine receptor expressed in CHO cells assessed as inhibition of basal cAMP level after 30 mins by Alphascreen assay; assay type: functional, cell-based
Method in brief: (§1)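 hA2A CHO cells exposed to varied compound concentrations without agonist, measuring decrease of basal cAMP; AlphaScreen detection (30 min acceptor beads, then 1 h donor beads with biotinylated cAMP). IC50 from sigmoid nonlinear fit, Emax efficacy; mean ± SEM.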

Adenosine receptor A2a [5] = biological target: T1, Adenosine receptor A2a; test: Antagonist activity at human A2A adenosine receptor expressed in CHO cells assessed as inhibition of CGS21680-stimulated cAMP level after 30 mins by Alphascreen assay; assay type: functional, cell-based
Method in brief: (§2)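 Same hA2A CHO cAMP experiment run in presence of CGS 21680 (10 nM); compounds at varied concentrations, AlphaScreen cAMP detection (30 min, then 1 h). IC50 via sigmoid nonlinear regression, Emax efficacy; four experiments in triplicate, mean ± SEM.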

[6] = biological target: T5, Adenosine receptor A1 (Homo sapiens) (UniProt P30542); test: Modulation of human A1 adenosine receptor expressed in CHO cells assessed as forskolin-stimulated cAMP level after 30 mins by Alphascreen assay relative to control; assay type: functional, cell-based
T5 sequence (whole entry): T2 sequence (P30542 whole entry)
Method in brief: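 In hA1 CHO cells, compounds incubated with Forskolin (5 µM) without agonist; cAMP quantified by AlphaScreen (30 min acceptor-bead step, then 1 h donor beads and biotinylated cAMP). Expressed as % of Forskolin-stimulated cAMP (100%); mean ± SEM.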

Adenosine receptor A1 [7] = biological target: T2, Adenosine receptor A1; test: Antagonist activity at human A1 adenosine receptor expressed in CHO cells assessed as inhibition of CCPA-induced reduction of forskolin-stimulated cAMP level after 30 mins by Alphascreen assay; assay type: functional, cell-based
Method in brief: (§3)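 hA1 CHO cells given Forskolin (5 µM) and 1 nM CCPA with varied compound concentrations; AlphaScreen cAMP detection (30 min with acceptor beads, then donor beads/biotinylated cAMP 1 h). IC50 by sigmoid nonlinear regression; Emax as efficacy in reversing CCPA inhibition; mean ± SEM.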

[8] = biological target: T5, Adenosine receptor A1 (Homo sapiens); test: Antagonist activity at human A1 adenosine receptor expressed in CHO cells assessed as inhibition of CCPA-induced reduction of forskolin-stimulated cAMP level after 30 mins by Alphascreen assay relative to control; assay type: functional, cell-based; method in brief: as §3
Adenosine receptor A2a [9] = biological target: T1, Adenosine receptor A2a; test: Inverse agonist activity at human A2A adenosine receptor expressed in CHO cells assessed as inhibition of basal cAMP level after 30 mins by Alphascreen assay relative to control; assay type: functional, cell-based; method in brief: as §1
Adenosine receptor A2a [10] = biological target: T1, Adenosine receptor A2a; test: Antagonist activity at human A2A adenosine receptor expressed in CHO cells assessed as inhibition of CGS21680-stimulated cAMP level after 30 mins by Alphascreen assay relative to control; assay type: functional, cell-based; method in brief: as §2
[11] = biological target: T6, Adenosine receptor A2b (Homo sapiens) (UniProt P29275); test: Antagonist activity at human A2B adenosine receptor assessed as inhibition of NECA-stimulated cAMP level at 10 uM after 30 mins by Alphascreen assay relative to control; assay type: functional
T6 sequence (whole entry): T3 sequence (P29275 whole entry)

T1 sequence (P29274 whole entry): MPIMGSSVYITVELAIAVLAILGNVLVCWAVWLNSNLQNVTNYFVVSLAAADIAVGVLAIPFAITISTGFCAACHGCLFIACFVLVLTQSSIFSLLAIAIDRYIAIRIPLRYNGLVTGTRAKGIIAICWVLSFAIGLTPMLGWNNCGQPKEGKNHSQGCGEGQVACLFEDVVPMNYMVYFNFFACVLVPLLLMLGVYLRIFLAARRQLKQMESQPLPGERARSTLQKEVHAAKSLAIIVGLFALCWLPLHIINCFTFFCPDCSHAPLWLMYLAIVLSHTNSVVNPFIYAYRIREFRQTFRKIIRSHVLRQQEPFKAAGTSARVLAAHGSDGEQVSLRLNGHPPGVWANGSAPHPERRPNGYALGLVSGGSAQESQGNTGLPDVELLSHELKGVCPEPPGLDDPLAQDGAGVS

**Q.** With `Cc1nc2c(N)nc(Nc3ccccc3)nc2s1` as the compound, how does the Ki (Adenosine receptor A2a [1]) read?
**A.** Its Ki is 608 nM.

**Q.** With `Cc1nc2c(N)nc(NCc3cccs3)nc2s1` as the compound, how does the Ki (Adenosine receptor A2a [1]) read?
**A.** Its Ki is 313 nM.

**Q.** How did the Ki (Adenosine receptor A2a [1]) turn out when `Nc1nc(Nc2ccccc2)nc2sc(-c3ccccc3)nc12` was run?
**A.** The Ki was greater than 10000 nM.

**Q.** What about the inhibition (Adenosine receptor A2a [2]) of the same compound?
**A.** Its inhibition is 1%.

**Q.** Which Ki (Adenosine receptor A2a [1]) does the source give for `Nc1nc(NCc2ccccc2)nc2sc(-c3ccccc3)nc12` here?
**A.** Its Ki is 116 nM.

**Q.** Which results are given for `Cc1nc2c(N)nc(NCCc3ccccc3)nc2s1`?
**A.** Ki (Adenosine receptor A1 [3]): 140 nM; Ki (Adenosine receptor A2a [1]): 78 nM; IC50 (Adenosine receptor A2b): 1100 nM; Ki (Adenosine receptor A3): 548 nM

**Q.** With `COc1ccccc1CNc1nc(N)c2nc(-c3ccccc3)sc2n1` as the compound, how does the Ki (Adenosine receptor A2a [1]) read?
**A.** Its Ki is 4.72 nM.

**Q.** And the IC50 (Adenosine receptor A2a [4])?
**A.** Its IC50 is 5.34 nM.

**Q.** What about the IC50 (Adenosine receptor A2a [5]) of the same compound?
**A.** Its IC50 is 7.63 nM.

**Q.** `Nc1nc(NCc2cccs2)nc2sc(-c3cnccn3)nc12` was tested. Which Ki (Adenosine receptor A2a [1]) did it give?
**A.** Its Ki is 219 nM.

**Q.** How did the Ki (Adenosine receptor A2a [1]) turn out when `COc1cccc(CNc2nc(N)c3nc(C)sc3n2)c1` was run?
**A.** Its Ki is 212 nM.

**Q.** `Cc1nc2c(N)nc(NCCc3cccs3)nc2s1` was tested. Which Ki (Adenosine receptor A1 [3]) did it give?
**A.** Its Ki is 92 nM.

**Q.** And the Ki (Adenosine receptor A2a [1])?
**A.** The Ki was 61 nM.

**Q.** What about the IC50 (Adenosine receptor A2b) of the same compound?
**A.** The IC50 was 134 nM.

**Q.** What about the Activity [6] of the same compound?
**A.** The Activity was 100%.

**Q.** What about the IC50 (Adenosine receptor A1 [7]) of the same compound?
**A.** The IC50 was 107 nM.

**Q.** What about the Emax [8] of the same compound?
**A.** Its Emax is 98%.

**Q.** And the IC50 (Adenosine receptor A2a [4])?
**A.** Its IC50 is 83 nM.

**Q.** What about the Emax (Adenosine receptor A2a [9]) of the same compound?
**A.** Its Emax is 58%.

**Q.** What about the IC50 (Adenosine receptor A2a [5]) of the same compound?
**A.** The IC50 was 102 nM.

**Q.** And the Emax (Adenosine receptor A2a [10])?
**A.** Its Emax is 124%.

**Q.** What about the Ki (Adenosine receptor A3) of the same compound?
**A.** The Ki was 1520 nM.

**Q.** Which Ki (Adenosine receptor A2a [1]) does the source give for `COc1ccccc1CNc1nc(N)c2nc(-c3cnccn3)sc2n1` here?
**A.** Its Ki is 79 nM.

**Q.** Which Ki (Adenosine receptor A2a [1]) does the source give for `COc1cccc(CNc2nc(N)c3nc(-c4cnccn4)sc3n2)c1` here?
**A.** Its Ki is 973 nM.

**Q.** What does the source list for `Nc1nc(NCCc2ccccc2)nc2sc(-c3ccccc3)nc12`?
**A.** Ki (Adenosine receptor A1 [3]): 121 nM; Ki (Adenosine receptor A2a [1]): 406 nM; IC50 (Adenosine receptor A2b): 4380 nM; Ki (Adenosine receptor A3): 2270 nM

**Q.** What does the source list for `COc1ccc(CCNc2nc(N)c3nc(-c4ccccc4)sc3n2)cc1`?
**A.** Ki (Adenosine receptor A1 [3]): 485 nM; Ki (Adenosine receptor A2a [1]): 403 nM; IC50 (Adenosine receptor A2b): > 10000 nM; inhibition [11]: 33%; Ki (Adenosine receptor A3): 3530 nM

**Q.** How did the Ki (Adenosine receptor A2a [1]) turn out when `COc1cccc(CNc2nc(N)c3nc(-c4ccccc4)sc3n2)c1` was run?
**A.** Its Ki is 42 nM.

**Q.** And the IC50 (Adenosine receptor A2a [4])?
**A.** The IC50 was 48 nM.

**Q.** And the Emax (Adenosine receptor A2a [9])?
**A.** The Emax was 52%.

**Q.** What about the IC50 (Adenosine receptor A2a [5]) of the same compound?
**A.** The IC50 was 66 nM.

**Q.** What about the Emax (Adenosine receptor A2a [10]) of the same compound?
**A.** Its Emax is 128%.

**Q.** How did the Ki (Adenosine receptor A2a [1]) turn out when `Cc1nc2c(N)nc(NCc3ccccc3)nc2s1` was run?
**A.** The Ki was 532 nM.

**Q.** How did the Ki (Adenosine receptor A2a [1]) turn out when `Nc1nc(NCc2cccs2)nc2sc(-c3ccccc3)nc12` was run?
**A.** The Ki was 28 nM.

**Q.** What about the IC50 (Adenosine receptor A2a [4]) of the same compound?
**A.** The IC50 was 36 nM.

**Q.** And the Emax (Adenosine receptor A2a [9])?
**A.** The Emax was 64%.

**Q.** What about the IC50 (Adenosine receptor A2a [5]) of the same compound?
**A.** The IC50 was 43 nM.

**Q.** What about the Emax (Adenosine receptor A2a [10]) of the same compound?
**A.** The Emax was 131%.

**Q.** Which Ki (Adenosine receptor A2a [1]) does the source give for `COc1ccccc1CNc1nc(N)c2nc(C)sc2n1` here?
**A.** Its Ki is 135 nM.

**Q.** How did the Ki (Adenosine receptor A1 [3]) turn out when `Nc1nc(NCCc2ccc(O)cc2)nc2sc(-c3ccccc3)nc12` was run?
**A.** Its Ki is 242 nM.

**Q.** What about the Ki (Adenosine receptor A2a [1]) of the same compound?
**A.** The Ki was 96 nM.

**Q.** And the IC50 (Adenosine receptor A2b)?
**A.** Its IC50 is 7520 nM.

**Q.** And the Ki (Adenosine receptor A3)?
**A.** The Ki was 1610 nM.
